According to ChEMBL document CHEMBL2321796, “Synthesis of 8-hydroxyquinoline derivatives as novel antitumor agents” (ACS Med Chem Lett, 2013):
Values after ≈ are worked out from the molar mass of the structure shown. Active and inactive are the calls of the source. The calls are words filed in the database; no cut-off is given here.

Legend:
K562 [1] = assay: Cytotoxicity against human K562 cells at 50 ug/ml after 48 hrs by MTS assay relative to control; assay type: functional
Method in brief: (§1)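 Single-concentration screen at 50 μg/mL against T-47D and K562 cells, activity expressed relative to a vehicle control set at 100. Means ± SDs from triplicated experiments.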

T47D [2] = assay: Cytotoxicity against human T47D cells at 50 ug/ml after 48 hrs by MTS assay relative to control; assay type: functional; method in brief: as §1
MDA-MB-231 [3] = assay: Cytotoxicity against human MDA-MB-231 cells after 48 hrs by MTS assay; assay type: functional
Method in brief: (§2)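 MTS assay on cancer cell lines and nontumor NIH3T3 cells. MTS50 is the concentration giving 50% reduction of MTS signal versus control. Dose-response tests run in triplicate over three independent experiments, means ± SDs against vehicle control.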

MDA-MB-231 [4] = assay: Induction of morphological changes in human MDA-MB-231 cells at 50 ug/ml; assay type: functional, cell-based
A549 = assay: Cytotoxicity against human A549 cells after 48 hrs by MTS assay; assay type: functional; method in brief: as §2
[5] = Down regulation of CCL5 gene expression in human KYSE-150 cells at 8.5 ug/ml after 48 hrs; assay type: functional, cell-based
Method in brief: (§3)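 KYSE150 esophageal cancer cells treated with 8.5 μg/mL for 48 h alongside a vehicle control. Total RNA extracted and gene expression change expressed as percent change in detection signal versus control.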

K562 [6] = assay: Cytotoxicity against human K562 cells after 48 hrs by MTS assay; assay type: functional; method in brief: as §2
T47D [7] = assay: Induction of morphological changes in human T47D cells at 50 ug/ml; assay type: functional, cell-based
SK-HEP1 = assay: Cytotoxicity against human SKHEP1 cells after 48 hrs by MTS assay; assay type: functional; method in brief: as §2
Mus musculus [8] = assay: Toxicity in human Hep3B cells xenografted athymic nude mouse assessed as mortality at 10 mg/kg, ip qd for 8 days; assay type: organism-based, Hep 3B2; set-up: dose 10 mg/kg, route intraperitoneal; conditions: in vivo, 192 h
Method in brief: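 Athymic nude mice bearing subcutaneous human Hep3B hepatocellular carcinoma xenografts, five per group, received 10 mg/kg/day intraperitoneally once daily, with a vehicle-treated control group. Deaths were recorded over the treatment period.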

T47D [9] = assay: Ratio of CDDP IC50 to compound IC50 for human T47D cells; assay type: functional
Hep 3B2 = assay: Antitumor activity against human Hep3B cells xenografted in athymic nude mouse assessed as disappearance of tumor at 10 mg/kg, ip qd for 8 days; assay type: functional, organism-based; set-up: dose 10 mg/kg; conditions: in the assay text read “for 9 days” for “for 8 days”
Method in brief: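 Subcutaneous Hep3B hepatocellular carcinoma xenografts in athymic nude mice, five per group, vehicle control group. Dosing 10 mg/kg/day by daily intraperitoneal injection, 9 days. Tumor volume (mm3) followed, given as mean + SD, Student's t test. Vital organs examined by hematoxylin and eosin histology.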

Hs-578T [10] = assay: Induction of morphological changes in human Hs578T cells at 50 ug/ml; assay type: functional, cell-based
SAOS-2 = assay: Cytotoxicity against human Saos2 cells after 48 hrs by MTS assay; assay type: functional; method in brief: as §2
T47D [11] = assay: Inhibition of colony formation in human T47D cells at 50 ug/ml after 24 hrs by anchorage-dependent clonogenicity assay; assay type: functional, cell-based
Method in brief: (§4)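 Anchorage-dependent clonogenicity assay on K562 and T47D cells. Treatment at 50 μg/mL for 24 h, then colony formation scored as percent inhibition versus vehicle control.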

[12] = Cytotoxicity against human Hep3B cells after 48 hrs by MTS assay; assay type: functional, Hep 3B2; method in brief: as §2
K562 [13] = assay: Inhibition of colony formation in human K562 cells at 50 ug/ml after 24 hrs by anchorage-dependent clonogenicity assay; assay type: functional, cell-based; method in brief: as §4
Hs-578T [14] = assay: Cytotoxicity against human Hs578T cells after 48 hrs by MTS assay; assay type: functional; method in brief: as §2
[15] = Cytotoxicity against mouse NIH/3T3 cells after 48 hrs by MTS assay; assay type: cell-based, NIH3T3; conditions: read-out: MTS50; method in brief: as §2
[16] = Solubility of the compound in physiological saline; assay type: physicochemical; conditions: buffer
T47D [17] = assay: Cytotoxicity against human T47D cells after 48 hrs by MTS assay; assay type: functional; method in brief: as §2
[18] = Up-regulation of CLGN gene expression in human KYSE-150 cells at 8.5 ug/ml after 48 hrs; assay type: functional, cell-based; method in brief: as §3
Mus musculus [19] = assay: Toxicity in human Hep3B cells xenografted athymic nude mouse assessed as changes in histological appearance of vital organs at 10 mg/kg, ip qd for 8 days by ematoxylin and eosin staining; assay type: organism-based, Hep 3B2; set-up: dose 10 mg/kg, route intraperitoneal; conditions: in vivo, 192 h
Method in brief: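 Human Hep3B hepatocellular carcinoma cells grown as subcutaneous xenografts in athymic nude mice, five per group, given daily intraperitoneal injection at 10 mg/kg/day alongside vehicle controls. After 8 days of treatment, vital organs were collected, stained with hematoxylin and eosin, and examined for tissue damage at the histological level.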

Oc1cccc2cccnc12 [OXYQUINOLINE]
Activity (K562 [1]): 26.66%
Activity (T47D [2]): 52.6%

COc1cccc2ccc(C)nc12
Activity (K562 [1]): 27.15%
Activity (T47D [2]): 37.92%

Cc1ccc2cccc(O)c2n1 [8-HYDROXY QUINALDINE]
Activity (K562 [1]): 34.46%
Activity (T47D [2]): 46.54%

N#Cc1ccc2cccc(O)c2n1
Activity (K562 [1]): 23.08%
Activity (T47D [2]): 72.92%

CCOc1cccc2ccc(C)nc12
Activity (K562 [1]): 21.38%
Activity (T47D [2]): 63.43%

Cc1ccc2cccc(OCCN3CCCCC3)c2n1
Activity (K562 [1]): 27.43%
Activity (T47D [2]): 69.2%

O=Cc1ccc2cccc(O)c2n1
Activity (K562 [1]): 7%
MTS50 (MDA-MB-231 [3]): 12.5 µg/mL
Activity (MDA-MB-231 [4]): Active
MTS50 (A549): >50 µg/mL
Activity [5]: 53.4%
MTS50 (K562 [6]): 12.5 µg/mL
Activity (T47D [7]): Active
MTS50 (SK-HEP1): 12.5 µg/mL
Activity (Mus musculus [8]): Non-toxic
Ratio IC50 (T47D [9]): 4
Activity (Hep 3B2): Active
Activity (Hs-578T [10]): Active
MTS50 (SAOS-2): 12.5 µg/mL
inhibition (T47D [11]): Dose-dependent effect
MTS50 [12]: 6.25 µg/mL
inhibition (K562 [13]): Dose-dependent effect
MTS50 (Hs-578T [14]): 12.5 µg/mL
CC50 at 48 h [15]: 7 µg/mL (≈ 40.4 µM)
solubility [16]: Insoluble
MTS50 (T47D [17]): 12.5 µg/mL
Activity [18]: 65.4%
Activity (Mus musculus [19]): Non-toxic
Activity (T47D [2]): 8.37%
